Data: ChEMBL document CHEMBL4346727, “Synthesis and pharmacological evaluation of novel N-Mannich bases derived from 5,5-diphenyl and 5,5-di(propan-2-yl)imidazolidine-2,4-dione core” (Bioorg Med Chem Lett, 2019)
The source made the active and inactive calls. Unless noted, the calls are words filed in the database; no cut-off is given here.

Assays:
[1] = system: Mus musculus; assay: Anticonvulsant activity in CD1 mouse assessed as protection against subcutaneous pentylenetetrazole-induced seizures at 300 mg/kg, ip and measured after 0.5 hrs; format: functional, organism-based
Procedure, shortened: (§1)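 Mice were screened after intraperitoneal doses of 30, 100 and 300 mg/kg in the maximal electroshock and subcutaneous pentylenetetrazole tests, examined at 0.5 and 4 h. The value recorded is the minimum dose showing activity. No activity up to 300 mg/kg is scored as absent.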

[2] = system: Mus musculus; assay: Anticonvulsant activity in ip dosed CD1 mouse assessed as protection against subcutaneous pentylenetetrazole-induced seizures and measured after 4 hrs; format: functional; conditions: CD1, 4 h, read-out: MED; procedure, shortened: as §1
[3] = Neurotoxicity in ip dosed CD1 mouse and measured after 0.5 hrs by rotarod test; format: toxicity, organism-based; conditions: in vivo
Procedure, shortened: (§2)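 Mice dosed intraperitoneally at 30, 100 and 300 mg/kg, then tested on the rotarod at 0.5 h and 4 h. The value recorded is the minimum dose at which neurotoxicity appeared. A dash means no neurotoxicity at the top dose of 300 mg/kg.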

[4] = system: Mus musculus; assay: Anticonvulsant activity in ip dosed CD1 mouse assessed as protection against 50 mA current-induced seizure and measured after 4 hrs by maximal electroshock seizure test; format: functional; conditions: read-out: MED; procedure, shortened: as §1
[5] = system: Mus musculus; assay: Anticonvulsant activity in ip dosed CD1 mouse assessed as protection against 50 mA current-induced seizure and measured after 0.5 hrs by maximal electroshock seizure test; format: functional; conditions: read-out: MED; procedure, shortened: as §1
[6] = Neurotoxicity in ip dosed CD1 mouse and measured after 4 hrs by rotarod test; format: toxicity, organism-based; conditions: in vivo; procedure, shortened: as §2
[7] = Neurotoxicity in Sprague-Dawley rat at 30 mg/kg, po measured after 1 hr by rotarod test; format: toxicity, organism-based; conditions: in vivo
Procedure, shortened: (§3)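 Rats given one oral dose of 30 mg/kg and tested on the rotarod at 0.25, 0.5, 1, 2, 4 and 6 h.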

[8] = system: Rattus norvegicus; assay: Anticonvulsant activity in Sprague-Dawley rat assessed as protection against 150 mA current-induced seizure at 30 mg/kg, po measured after 4 hrs by maximal electroshock seizure test; format: functional, organism-based
Procedure, shortened: (§4)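 Rats received 30 mg/kg orally and were given maximal electroshock at 0.25, 0.5, 1, 2, 4 and 6 h. Read-out is the number of rats protected out of four.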

[9] = Neurotoxicity in CD1 mouse at 300 mg/kg, ip and measured after 4 hrs hrs by rotarod test; format: toxicity, organism-based; conditions: in vivo; procedure, shortened: as §2
[10] = system: Rattus norvegicus; assay: Anticonvulsant activity in Sprague-Dawley rat assessed as protection against 150 mA current-induced seizure at 30 mg/kg, po measured after 15 mins by maximal electroshock seizure test; format: functional, organism-based; procedure, shortened: as §4
[11] = Neurotoxicity in Sprague-Dawley rat at 30 mg/kg, po measured after 2 hr by rotarod test; format: toxicity, organism-based; conditions: in vivo; procedure, shortened: as §3
[12] = Neurotoxicity in CD1 mouse at 300 mg/kg, ip and measured after 0.5 hrs by rotarod test; format: toxicity, organism-based; conditions: in vivo; procedure, shortened: as §2
[13] = system: Mus musculus; assay: Anticonvulsant activity in CD1 mouse assessed as protection against 32 mA current-induced seizure at 50 mg/kg, ip measured after 4 hrs by 6 Hz psychomotor seizure test
[14] = Neurotoxicity in CD1 mouse at 50 mg/kg, ip measured after 30 mins by rotarod test; conditions: in vivo, 0.5 h
[15] = Neurotoxicity in Sprague-Dawley rat at 30 mg/kg, po measured after 30 mins by rotarod test; format: toxicity, organism-based; conditions: in vivo, 0.5 h; procedure, shortened: as §3
[16] = system: Rattus norvegicus; assay: Anticonvulsant activity in Sprague-Dawley rat assessed as protection against 150 mA current-induced seizure at 30 mg/kg, po measured after 30 mins by maximal electroshock seizure test; format: functional, organism-based; procedure, shortened: as §4
[17] = Neurotoxicity in Sprague-Dawley rat at 30 mg/kg, po measured after 4 hr by rotarod test; format: toxicity, organism-based; conditions: in vivo; procedure, shortened: as §3
[18] = Neurotoxicity in CD1 mouse at 50 mg/kg, ip measured after 1 hr by rotarod test; conditions: in vivo
[19] = Neurotoxicity in CD1 mouse at 50 mg/kg, ip measured after 15 mins by rotarod test; conditions: in vivo, 0.25 h
[20] = system: Mus musculus; assay: Anticonvulsant activity in CD1 mouse assessed as protection against subcutaneous pentylenetetrazole-induced seizures at 300 mg/kg, ip and measured after 4 hrs; format: functional, organism-based; procedure, shortened: as §1
[21] = Neurotoxicity in Sprague-Dawley rat at 30 mg/kg, po measured after 15 mins by rotarod test; format: toxicity, organism-based; conditions: in vivo, 0.25 h; procedure, shortened: as §3
[22] = Neurotoxicity in CD1 mouse at 50 mg/kg, ip measured after 2 hrs by rotarod test; conditions: in vivo
[23] = Neurotoxicity in CD1 mouse at 50 mg/kg, ip measured after 4 hrs by rotarod test; conditions: in vivo
[24] = system: Rattus norvegicus; assay: Anticonvulsant activity in Sprague-Dawley rat assessed as protection against 150 mA current-induced seizure at 30 mg/kg, po measured after 2 hrs by maximal electroshock seizure test; format: functional, organism-based; procedure, shortened: as §4
[25] = system: Mus musculus; assay: Anticonvulsant activity in CD1 mouse assessed as protection against 50 mA current-induced seizure at 300 mg/kg, ip and measured after 0.5 hrs by maximal electroshock seizure test; format: functional, organism-based; procedure, shortened: as §1
[26] = Neurotoxicity in Sprague-Dawley rat at 30 mg/kg, po measured after 6 hrs hr by rotarod test; format: toxicity, organism-based; conditions: in vivo; procedure, shortened: as §3
[27] = system: Rattus norvegicus; assay: Anticonvulsant activity in Sprague-Dawley rat assessed as protection against 150 mA current-induced seizure at 30 mg/kg, po measured after 1 hr by maximal electroshock seizure test; format: functional, organism-based; procedure, shortened: as §4
[28] = system: Rattus norvegicus; assay: Anticonvulsant activity in po dosed Sprague-Dawley rat assessed as time to peak effect on protection against subcutaneous pentylenetetrazole-induced seizures; format: functional
[29] = system: Rattus norvegicus; assay: Anticonvulsant activity in po dosed Sprague-Dawley rat assessed as time to peak effect on protection against 32 mA current-induced seizure by 6 Hz psychomotor seizure test; format: functional
[30] = system: Rattus norvegicus; assay: Anticonvulsant activity in po dosed Sprague-Dawley rat assessed as time to peak effect on protection against 150 mA current-induced seizures; format: functional
Procedure, shortened: (§5)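 Median effective doses were quantified in the maximal electroshock, subcutaneous pentylenetetrazole and 6 Hz tests after intraperitoneal dosing in mice or oral dosing in rats, at the time of peak effect. ED50 values are reported with ranges in parentheses.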

[31] = Neurotoxicity in po dosed Sprague-Dawley rat model by rotarod test; format: toxicity, organism-based; conditions: in vivo
Procedure, shortened: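 Rats dosed orally; neurotoxicity scored on the rotarod. Screening used a fixed 30 mg/kg, with animals checked at 0.25, 0.5, 1, 2, 4 and 6 h; the reading is the number of four rats showing neurotoxicity. In quantitative runs, a median toxic dose (TD50, mg/kg) was determined after oral dosing at the time of peak effect.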

[32] = system: Mus musculus; assay: Anticonvulsant activity in ip dosed CD1 mouse assessed as protection against subcutaneous pentylenetetrazole-induced seizures; format: functional; procedure, shortened: as §5
[33] = system: Mus musculus; assay: Anticonvulsant activity in ip dosed CD1 mouse assessed as time to peak effect on protection against subcutaneous pentylenetetrazole-induced seizures; format: functional; procedure, shortened: as §5
[34] = system: Mus musculus; assay: Anticonvulsant activity in ip dosed CD1 mouse assessed as time to peak effect on protection against 32 mA current-induced seizure by 6 Hz psychomotor seizure test; format: functional; procedure, shortened: as §5
[35] = system: Mus musculus; assay: Anticonvulsant activity in ip dosed CD1 mouse assessed as protection against 32 mA current-induced seizure by 6 Hz psychomotor seizure test; format: functional; procedure, shortened: as §5
[36] = system: Mus musculus; assay: Anticonvulsant activity in ip dosed CD1 mouse assessed as time to peak effect on protection against 50 mA current-induced seizures; format: functional; procedure, shortened: as §5
[37] = Protection index, ratio of TD50 for neurotoxicity in po dosed Sprague-Dawley rat by rotarod test to ED50 for anticonvulsant activity in po dosed Sprague-Dawley rat by maximal electroshock seizure test; format: toxicity, organism-based; conditions: in vivo, read-out: Ratio TD50/ED50
[38] = Neurotoxicity in po dosed Sprague-Dawley rat assessed as time to peak effect by rotarod test; format: toxicity, organism-based; conditions: in vivo
[39] = system: Rattus norvegicus; assay: Anticonvulsant activity in po dosed Sprague-Dawley rat assessed as protection against subcutaneous pentylenetetrazole-induced seizures; format: functional
[40] = Protection index, ratio of TD50 for neurotoxicity in ip dosed CD1 mouse by rotarod test to ED50 for anticonvulsant activity in ip dosed CD1 mouse by maximal electroshock seizure test; format: toxicity, organism-based; conditions: in vivo, read-out: Ratio TD50/ED50
[41] = Neurotoxicity in ip dosed CD1 mouse assessed as time to peak effect by rotarod test; format: toxicity, organism-based; conditions: in vivo
[42] = Neurotoxicity in CD1 mouse at 100 mg/kg, ip measured after 2 hrs by rotarod test; conditions: in vivo
[43] = Neurotoxicity in CD1 mouse at 100 mg/kg, ip measured after 30 mins by rotarod test; conditions: in vivo, 0.5 h
[44] = system: Mus musculus; assay: Anticonvulsant activity in CD1 mouse assessed as protection against 32 mA current-induced seizure at 100 mg/kg, ip measured after 15 mins by 6 Hz psychomotor seizure test
[45] = Neurotoxicity in CD1 mouse at 100 mg/kg, ip measured after 4 hrs by rotarod test; conditions: in vivo
[46] = Neurotoxicity in CD1 mouse at 100 mg/kg, ip measured after 1 hr by rotarod test; conditions: in vivo
[47] = system: Mus musculus; assay: Anticonvulsant activity in CD1 mouse assessed as protection against 32 mA current-induced seizure at 100 mg/kg, ip measured after 2 hrs by 6 Hz psychomotor seizure test
[48] = system: Mus musculus; assay: Anticonvulsant activity in CD1 mouse assessed as protection against 32 mA current-induced seizure at 100 mg/kg, ip measured after 30 mins by 6 Hz psychomotor seizure test
[49] = Neurotoxicity in CD1 mouse at 100 mg/kg, ip measured after 15 mins by rotarod test; conditions: in vivo, 0.25 h

Row | SMILES | MED [1] | minimal neurotoxic dose [3] | minimal effective dose [4] | minimal effective dose [5] | MTC [6] | Activity [7] | Activity [8] | Activity [9] | Activity [10] | Activity [11] | Activity [12] | Activity [15] | Activity [16] | Activity [17] | Activity [20] | Activity [21] | Activity [24] | Activity [27] | further results
1 | CC(C)C1(C(C)C)NC(=O)N(CN2CCN(c3ccccc3F)CC2)C1=O | inactive | 300 mg/kg | 100 mg/kg | 100 mg/kg | 300 mg/kg |  |  |  |  |  |  |  |  |  |  |  |  |  | minimal effective dose [2]: 100 mg/kg
2 | O=C1NC(c2ccccc2)(c2ccccc2)C(=O)N1CN1CCN(CCc2ccccc2)CC1 | inactive |  | 30 mg/kg | 100 mg/kg |  | Non-Toxic | inactive | Non-Toxic | inactive | Non-Toxic | Non-Toxic | Non-Toxic | Active | Non-Toxic | inactive | Non-Toxic |  |  | Activity [13]: Active; Activity [14]: Non-Toxic; Activity [18]: Non-Toxic; Activity [19]: Non-Toxic; Activity [22]: Non-Toxic; Activity [23]: Non-Toxic
3 | CC(C)C1(C(C)C)NC(=O)N(CN2CCN(c3ccccc3)CC2)C1=O | inactive |  | 300 mg/kg |  |  | Non-Toxic | inactive | Non-Toxic | inactive | Non-Toxic | Non-Toxic | Non-Toxic | inactive | Non-Toxic | inactive | Non-Toxic | inactive | inactive | Activity [25]: inactive; Activity [26]: Non-Toxic
4 | O=C1NC(=O)C(c2ccccc2)(c2ccccc2)N1 [PHENYTOIN] | inactive | 100 mg/kg | 30 mg/kg | 30 mg/kg | 100 mg/kg |  |  |  |  |  |  |  |  |  | inactive |  |  |  | Time [28]: 1 h; Time [29]: 1 h; Time [30]: 1 h; TD50 [31]: > 1000 mg/kg; ED50 [32]: > 500 mg/kg; Time [33]: 1 h; Time [34]: 1 h; ED50 [35]: > 60 mg/kg; Time [36]: 1 h; selectivity ratio [37]: > 35.6; Time [38]: 1 h; ED50 [39]: > 500 mg/kg; selectivity ratio [40]: 7.27; Time [41]: 1 h
5 | O=C1NC(c2ccccc2)(c2ccccc2)C(=O)N1CN1CCN(c2cccc(C(F)(F)F)c2)CC1 | inactive |  | 100 mg/kg | 300 mg/kg |  | Non-Toxic | Active | Non-Toxic | inactive | Non-Toxic | Non-Toxic | Non-Toxic |  | Non-Toxic | inactive | Non-Toxic | Active | Active | Activity [42]: Non-Toxic; Activity [43]: Non-Toxic; Activity [44]: inactive; Activity [45]: Non-Toxic; Activity [46]: Non-Toxic; Activity [47]: Active; Activity [48]: inactive; Activity [49]: Non-Toxic
